# Results as given in ChEMBL document CHEMBL2176925, “Novel ¹⁸F-labeled benzoxazole derivatives as potential positron emission tomography probes for imaging of cerebral β-amyloid plaques in Alzheimer's disease” (J Med Chem, 2012).
# Key:
# Bone [1] = assay: Drug uptake in ddY mouse bone at 370 kBq/100 ul, iv at 30 mins by gamma-counting analysis; assay type: ADME, organism-based, Bone element; settings: in vivo, 0.5 h
# In short: (§1)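 Normal male ddY mice (5 weeks, 20−22 g, n = 5) received 370 kBq of tracer in 100 μL saline with 5% EtOH via tail vein. Mice were sacrificed at set times after injection, and organs were excised, weighed and γ-counted against diluted injectate aliquots. Values are %ID per gram, except stomach and intestine as %ID per organ, given as mean ± SD of 5 mice.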
# Lung [2] = assay: Drug uptake in ddY mouse lung at 370 kBq/100 ul, iv at 30 mins by gamma-counting analysis; assay type: ADME, organism-based; settings: in vivo, 0.5 h; in short: as §1
# Heart [3] = assay: Drug uptake in ddY mouse heart at 370 kBq/100 ul, iv at 10 mins by gamma-counting analysis; assay type: ADME, organism-based; settings: in vivo; in short: as §1
# Stomach [4] = assay: Drug uptake in ddY mouse stomach assessed per organ at 370 kBq/100 ul, iv at 2 mins by gamma-counting analysis; assay type: ADME, organism-based; settings: in vivo; in short: as §1
# Brain [5] = assay: Drug uptake in ddY mouse brain at 370 kBq/100 ul, iv at 60 mins by gamma-counting analysis; assay type: ADME, organism-based; settings: in vivo, 1 h; in short: as §1
# Brain [6] = assay: Drug uptake in wild type C57BL6 mouse brain at 370 kBq/100 ul after 1 hr by autoradiographic analysis; assay type: ADME, tissue-based; settings: in vitro
# In short: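 Paraffin sections of brain were used: C57BL6 mice (wild-type, 12 months), human AD (person) and normal human. Sections were deparaffinized through xylene and graded ethanol, then equilibrated 30 min in PBS (0.2 M, pH 7.4). Incubated 1 h at room temperature with tracer, 370 kBq/100 μL, washed 1 min in 50% ethanol and rinsed with water. Imaging plate exposed overnight. Plaques confirmed by thioflavin-S or anti-Aβ1-42 monoclonal immunostaining.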
# Liver [7] = assay: Drug uptake in ddY mouse liver at 370 kBq/100 ul, iv at 60 mins by gamma-counting analysis; assay type: ADME, organism-based; settings: in vivo, 1 h; in short: as §1
# Stomach [8] = assay: Drug uptake in ddY mouse stomach assessed per organ at 370 kBq/100 ul, iv at 10 mins by gamma-counting analysis; assay type: ADME, organism-based; settings: in vivo; in short: as §1
# Spleen [9] = assay: Drug uptake in ddY mouse spleen at 370 kBq/100 ul, iv at 2 mins by gamma-counting analysis; assay type: ADME, organism-based; settings: in vivo; in short: as §1
# Liver [10] = assay: Drug uptake in ddY mouse liver at 370 kBq/100 ul, iv at 2 mins by gamma-counting analysis; assay type: ADME, organism-based; settings: in vivo; in short: as §1
# Spleen [11] = assay: Drug uptake in ddY mouse spleen at 370 kBq/100 ul, iv at 30 mins by gamma-counting analysis; assay type: ADME, organism-based; settings: in vivo, 0.5 h; in short: as §1
# Spleen [12] = assay: Drug uptake in ddY mouse spleen at 370 kBq/100 ul, iv at 60 mins by gamma-counting analysis; assay type: ADME, organism-based; settings: in vivo, 1 h; in short: as §1
# Heart [13] = assay: Drug uptake in ddY mouse heart at 370 kBq/100 ul, iv at 30 mins by gamma-counting analysis; assay type: ADME, organism-based; settings: in vivo, 0.5 h; in short: as §1
# Blood [14] = assay: Drug uptake in ddY mouse blood at 370 kBq/100 ul, iv at 2 mins by gamma-counting analysis; assay type: ADME, organism-based; settings: in vivo; in short: as §1
# [15] = n-Octanol-PBS buffer partition coefficient, log D of the compound at 370 kBq after 3 mins at pH 7.4; assay type: physicochemical
# In short: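 For log D, tubes containing n-octanol and PBS were vortexed 3 min at room temperature and centrifuged 5 min at 3000 rpm. Weighed samples of the octanol (100 μL) and buffer (500 μL) layers were counted. Log D is the log of the ratio of counts per gram, octanol to PBS.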
# Heart [16] = assay: Drug uptake in ddY mouse heart at 370 kBq/100 ul, iv at 2 mins by gamma-counting analysis; assay type: ADME, organism-based; settings: in vivo; in short: as §1
# Intestine [17] = assay: Drug uptake in ddY mouse intestine at 370 kBq/100 ul, iv at 10 mins by gamma-counting analysis; assay type: ADME, organism-based; settings: in vivo; in short: as §1
# Bone [18] = assay: Drug uptake in ddY mouse bone at 370 kBq/100 ul, iv at 60 mins by gamma-counting analysis; assay type: ADME, organism-based, Bone element; settings: in vivo, 1 h; in short: as §1
# Bone [19] = assay: Drug uptake in ddY mouse bone at 370 kBq/100 ul, iv at 2 mins by gamma-counting analysis; assay type: ADME, organism-based, Bone element; settings: in vivo; in short: as §1
# Intestine [20] = assay: Drug uptake in ddY mouse intestine at 370 kBq/100 ul, iv at 30 mins by gamma-counting analysis; assay type: ADME, organism-based; settings: in vivo, 0.5 h; in short: as §1
# Heart [21] = assay: Drug uptake in ddY mouse heart at 370 kBq/100 ul, iv at 60 mins by gamma-counting analysis; assay type: ADME, organism-based; settings: in vivo, 1 h; in short: as §1
# Blood [22] = assay: Drug uptake in ddY mouse blood at 370 kBq/100 ul, iv at 10 mins by gamma-counting analysis; assay type: ADME, organism-based; settings: in vivo; in short: as §1
# Spleen [23] = assay: Drug uptake in ddY mouse spleen at 370 kBq/100 ul, iv at 10 mins by gamma-counting analysis; assay type: ADME, organism-based; settings: in vivo; in short: as §1
# Intestine [24] = assay: Drug uptake in ddY mouse intestine at 370 kBq/100 ul, iv at 2 mins by gamma-counting analysis; assay type: ADME, organism-based; settings: in vivo; in short: as §1
# Bone [25] = assay: Drug uptake in ddY mouse bone at 370 kBq/100 ul, iv at 10 mins by gamma-counting analysis; assay type: ADME, organism-based, Bone element; settings: in vivo; in short: as §1
# Kidney [26] = assay: Drug uptake in ddY mouse kidney at 370 kBq/100 ul, iv at 30 mins by gamma-counting analysis; assay type: ADME, organism-based; settings: in vivo, 0.5 h; in short: as §1
# Lung [27] = assay: Drug uptake in ddY mouse lung at 370 kBq/100 ul, iv at 60 mins by gamma-counting analysis; assay type: ADME, organism-based; settings: in vivo, 1 h; in short: as §1
# Brain [28] = assay: Drug uptake in ddY mouse brain at 370 kBq/100 ul, iv at 10 mins by gamma-counting analysis; assay type: ADME, organism-based; settings: in vivo; in short: as §1
# Brain [29] = assay: Drug uptake in ddY mouse brain at 370 kBq/100 ul, iv at 2 mins by gamma-counting analysis; assay type: ADME, organism-based; settings: in vivo; in short: as §1
# Stomach [30] = assay: Drug uptake in ddY mouse stomach assessed per organ at 370 kBq/100 ul, iv at 60 mins by gamma-counting analysis; assay type: ADME, organism-based; settings: in vivo, 1 h
# In short: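 Male ddY mice (5 weeks, 20−22 g, n = 5) received tracer in saline with 5% EtOH, 370 kBq/100 μL, by tail vein. Killed at set times after dosing. Stomach removed, weighed and γ-counted against diluted aliquots of the injected dose. Reported as % injected dose per organ, mean ± SD of 5 mice.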
# Lung [31] = assay: Drug uptake in ddY mouse lung at 370 kBq/100 ul, iv at 2 mins by gamma-counting analysis; assay type: ADME, organism-based; settings: in vivo; in short: as §1
# Liver [32] = assay: Drug uptake in ddY mouse liver at 370 kBq/100 ul, iv at 30 mins by gamma-counting analysis; assay type: ADME, organism-based; settings: in vivo, 0.5 h; in short: as §1
# Liver [33] = assay: Drug uptake in ddY mouse liver at 370 kBq/100 ul, iv at 10 mins by gamma-counting analysis; assay type: ADME, organism-based; settings: in vivo; in short: as §1
# Brain [34] = assay: Ratio of drug uptake in brain at 2 mins to drug uptake in brain at 60 mins in ddY mouse at 370 kBq/100 ul, iv; assay type: ADME, organism-based; settings: in vivo
# In short: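 Tail-vein injection of 370 kBq/100 μL (saline, 5% EtOH) into male ddY mice (5 weeks, 20−22 g, n = 5). Brain excised at 2 and 60 min, weighed and γ-counted against diluted injectate. Uptake is %ID/g, and the ratio is brain at 2 min divided by brain at 60 min.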
# Kidney [35] = assay: Drug uptake in ddY mouse kidney at 370 kBq/100 ul, iv at 60 mins by gamma-counting analysis; assay type: ADME, organism-based; settings: in vivo, 1 h; in short: as §1
Drug uptake (Bone [1]) [% ID/g],Drug uptake (Lung [2]) [% ID/g],Drug uptake (Heart [3]) [% ID/g],Drug uptake (Stomach [4]) [%ID],Drug uptake (Brain [5]) [% ID/g],Drug uptake (Brain [6]),Drug uptake (Liver [7]) [% ID/g],Drug uptake (Stomach [8]) [%ID],Drug uptake (Spleen [9]) [% ID/g],Drug uptake (Liver [10]) [% ID/g],Drug uptake (Spleen [11]) [% ID/g],Drug uptake (Spleen [12]) [% ID/g],Drug uptake (Heart [13]) [% ID/g],Drug uptake (Blood [14]) [% ID/g],logD at 0.05 h [15],Drug uptake (Heart [16]) [% ID/g],Drug uptake (Intestine [17]) [% ID/g],Drug uptake (Bone [18]) [% ID/g],Drug uptake (Bone [19]) [% ID/g],Drug uptake (Intestine [20]) [% ID/g],Structure (SMILES),further results
1.96,3.28,3.52,1.1,2.12,Not Active,6.92,1.37,3.6,13.04,2.53,2.25,3.14,3.24,3.45,5.55,15.7,3.45,1.18,22.59,CN(C)c1ccc(-c2nc3cc(OCCOCCOCC[18F])ccc3o2)cc1,Drug uptake (Heart [21]): 3.13 % ID/g; Drug uptake (Blood [22]): 2.26 % ID/g; Drug uptake (Spleen [23]): 2.88 % ID/g; Drug uptake (Intestine [24]): 4.8 % ID/g; Drug uptake (Bone [25]): 1.07 % ID/g; Drug uptake (Kidney [26]): 4.08 % ID/g; Drug uptake (Lung [27]): 3.22 % ID/g; Drug uptake (Brain [28]): 3.37 % ID/g; Drug uptake (Brain [29]): 5.29 % ID/g; Drug uptake (Stomach [30]): 1.41 %ID; Drug uptake (Lung [31]): 5.18 % ID/g; Drug uptake (Liver [32]): 9.2 % ID/g; Drug uptake (Liver [33]): 11.36 % ID/g; Ratio (Brain [34]): 2.5; Drug uptake (Kidney [35]): 3.68 % ID/g
3.74,5.3,4.78,1.59,3.04,Not Active,13.06,2.36,3.9,20.28,3.92,3.42,4.84,4.76,3.09,8.57,25,5.78,3.17,23.92,CNc1ccc(-c2nc3cc(OCCOCCOCC[18F])ccc3o2)cc1,Drug uptake (Heart [21]): 4.32 % ID/g; Drug uptake (Blood [22]): 3.46 % ID/g; Drug uptake (Spleen [23]): 4.22 % ID/g; Drug uptake (Intestine [24]): 11.33 % ID/g; Drug uptake (Bone [25]): 2.32 % ID/g; Drug uptake (Kidney [26]): 6.84 % ID/g; Drug uptake (Lung [27]): 5.22 % ID/g; Drug uptake (Brain [28]): 4.41 % ID/g; Drug uptake (Brain [29]): 8.12 % ID/g; Drug uptake (Stomach [30]): 1.87 %ID; Drug uptake (Lung [31]): 8.18 % ID/g; Drug uptake (Liver [32]): 19.31 % ID/g; Drug uptake (Liver [33]): 23.15 % ID/g; Ratio (Brain [34]): 2.67; Drug uptake (Kidney [35]): 5.4 % ID/g
